The record followed here is ChEMBL document CHEMBL1132380, “Drug delivery systems employing 1,4- or 1,6-elimination: poly(ethylene glycol) prodrugs of amine-containing compounds” (J Med Chem, 1999).

Data set [1] relates to Mus musculus. The data set can be described thus: Toxicity at a dose of 830 mg/kg against M109 tumors conducted in female BALB/c mice. In kind it is functional.
Data set [2] concerns Mus musculus. The data set can be described thus: Effect of 3 mg/kg/dose of compound given iv q4d x 3 against sc human ovarian tumor (SK-OV3) in mice expressed as treated/ control ( 1000 mm**3) median tumor volume on day 30. Type of data set: functional. An outline of the steps: (§1)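 Female nu/nu mice (18–24 g) given 1×10^6 SKOV3 cells sc in the left flank in 0.1 mL medium. SKOV3 grown in McCoy's 5a with 15% FBS. Dosing starts at about 70 mm³ mean tumor volume (day 1), with 3 mg/kg/dose DNR content iv on days 1, 5 and 9. n = 5/group against untreated controls. Mean volumes compared at day 30; median volumes compared when control median reached about 1000 mm³.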

In data set [3] the test system is Mus musculus. The data set is described as follows: T/C of median tumor volumes when 3 mg/kg/dose of compound was given to BALB/c mice bearing sc M109 on days 3 and 6 (iv) after inoculation (control ~2000 mm**3). In kind it is functional. An outline of the steps: (§2)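 Female balb/c mice (20–25 g) given about 5×10^5 M109 cells sc in the left flank on day 0. M109 grown in EMEM with 10% FBS. Dosing is 3 mg/kg/dose of active DNR, ip on days 1 and 4 or iv on days 3 and 6. Groups of 6 include untreated controls. Median tumor volumes compared when control median reached about 2000 mm³.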

The test system of the next data set is P388. The data set can be described thus: Compound was evaluated for cytotoxicity against P388 leukemia cell line. The settings on record: Mus musculus. In kind it is functional, cell-based.
For data set [4], the system named is Mus musculus. The data set can be described thus: Effect of 3 mg/kg/dose of compound given iv q4d x 3 against sc human ovarian tumor (SK-OV3) in mice expressed as treated/ control mean tumor volume on day 30. Type of data set: functional. An outline of the steps: as §1
Data set [5] concerns Mus musculus. The data set can be described thus: T/C of median tumor volumes when 3 mg/kg/dose of compound was given to BALB/c mice bearing sc M109 on days 1 and 4 (ip) after inoculation (control ~2000 mm**3). Type of data set: functional. The note with it: route intraperitoneal. The method, boiled down: as §2
The subject of data set [6] is Mus musculus. The data set can be described thus: Effect of 3 mg/kg/dose of compound given iv q4d x 3 against sc human ovarian tumor (SK-OV3) in mice expressed as % tumor volume change from initial by day 30. In kind it is functional. The method, boiled down:
as §1

The subject of data set [7] is Mus musculus. The data set is described as follows: Effect of 3 mg/kg/dose of compound given iv q4d x 3 against sc human ovarian tumor (SK-OV3) in mice expressed as Mean tumor volume by day 30. In kind it is functional. An outline of the steps:
as §1

Data set [8] can be described thus: Half-life in rat plasma. Type of data set: ADME. An outline of the steps: (§3)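 Release of free drug and hydrolysis of PEG conjugate followed in PBS (pH 7.4) or fresh rat plasma at 37 °C. Half-life derived from these rates. Run in duplicate; SD ±10%.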
The nature of data set [9]: Half-life in buffer at pH 7.4. In kind it is ADME. The method, boiled down: as §3

For the compound `Cc1cc(COC(=O)NC(C)C)cc(C)c1NC(=O)OCCOCCOCCO`, the “Toxicity (deaths)” value with Mus musculus [1] is listed as 0%.

As a reminder, the T/C is the ratio of treated to control. As usually defined, the IC50 is the midpoint of a concentration-inhibition curve. Low values mean higher potency, high ones lower potency. For `COc1cccc2c1C(=O)c1c(O)c3c(c(O)c1C2=O)C[C@@](O)(C(C)=O)C[C@@H]3O[C@H]1C[C@H](N)[C@H](O)[C@H](C)O1` [DAUNORUBICIN], the T/C was determined as 54% with Mus musculus [2], 117% with Mus musculus [3], 92% in the data set on Mus musculus [4] and 44.8% with Mus musculus [5]. In the data set with P388, this compound registered an IC50 of 3 nM. Besides, the Tumor growth in the data set with Mus musculus [6] was determined as 1226%. Besides, the Mean tumor volume in the data set with Mus musculus [7] came to 1154.

For orientation: half-life means the time needed for the level to fall by half in the phase considered. A low value points to fast loss. Consider `COc1cc(COC(=O)NCC(=O)[C@]2(O)Cc3c(O)c4c(c(O)c3[C@@H](OC3CC(N)C(O)C(C)O3)C2)C(=O)c2c(OC)cccc2C4=O)cc(OC)c1OC(=O)CCOCCOCCO` (stereo not given in full), for which the half-life in data set [8] is 1 h; in data set [9] it was above 48 h. The T/C in the data set with Mus musculus [3] was found to be 48.2%; in the data set on Mus musculus [5], 68.6%. The same compound came in with a 50% inhibitory concentration (IC50) with P388 of 27 nM.

On to `COc1cccc2c1C(=O)c1c(O)c3c(c(O)c1C2=O)C[C@@](O)(C(=O)CNC(=O)OCc1cc(C)c(OC(=O)CCOCCOCCO)c(C)c1)C[C@@H]3OC1CC(N)C(O)C(C)O1` (stereo not given in full), for which the half-life in data set [8] was 1.9 h; in data set [9], above 48 h. The T/C in the data set with Mus musculus [3] worked out at 67.9%; with Mus musculus [5], 90.3%. In the data set on P388, this compound displayed a half-inhibitory concentration (IC50) of 55 nM.

For `COc1cccc2c1C(=O)c1c(O)c3c(c(O)c1C2=O)C[C@@](O)(C(=O)CNC(=O)OCc1cc(C)c(OC(=O)OCCOCCOCCO)c(C)c1)C[C@@H]3OC1CC(N)C(O)C(C)O1` (stereo not given in full), the values for the half-life in data set [8] and in [9] were 2.9 h and above 48 h, respectively. For the same compound, the T/C in the data set with Mus musculus [3] was determined as 74.4%; in the data set with Mus musculus [5], 90.3%. Further, inhibition with P388 was half-maximal at 179 nM (IC50).

Regarding `COc1cccc2c1C(=O)c1c(O)c3c(c(O)c1C2=O)C[C@@](O)(C(=O)CNC(=O)OCc1ccc(NC(=O)CCOCCOCCO)cc1)C[C@@H]3OC1CC(N)C(O)C(C)O1` (stereo not given in full), the half-life in data set [8] was above 24 h; in [9], above 48 h. The 50% inhibitory concentration (IC50) with P388 came out at 457 nM. Besides, the T/C with Mus musculus [5] is recorded as 122.7%.

Consider `COc1cc(COC(=O)NC(CC(C)C)C(=O)OC(C)(C)C)cc(OC)c1OC(=O)CCOCCOCCO` (stereo not given), for which, in the data set on Mus musculus [1], the “Toxicity (deaths)” value is recorded as 0%.

Consider `Cc1cc(COC(=O)NC(C)C)cc(C)c1OC(=O)CCOCCOCCO`, for which the “Toxicity (deaths)” value in the data set on Mus musculus [1] was 0%.

With `COc1cccc2c1C(=O)c1c(O)c3c(c(O)c1C2=O)C[C@@](O)(C(=O)CNC(=O)OCc1ccc(OC(=O)C(C)(C)NC(=O)CCOCCOCCO)cc1)C[C@@H]3OC1CC(N)C(O)C(C)O1` (stereo not given in full), the half-life in data set [8] was 1.3 h; in [9], above 48 h. In the data set on P388, this compound returned a 50% inhibitory concentration (IC50) of 18 nM. In the data set on Mus musculus [5], this compound came in with a T/C of 87.6%.

Take `COc1cccc2c1C(=O)c1c(O)c3c(c(O)c1C2=O)C[C@@](O)(C(=O)CNC(=O)OCc1ccc(OC(=O)NCCOCCOCCO)cc1)C[C@@H]3OC1CC(N)C(O)C(C)O1` (stereo not given in full): the half-life in data set [8] is 4 h; in [9], above 48 h. For the same compound, the T/C was 11% in the data set with Mus musculus [2], 64.6% in the data set with Mus musculus [3], 12% with Mus musculus [4] and 84.1% in the data set on Mus musculus [5]. This compound registered an IC50 in the data set on P388 of 15 nM. The compound further showed a Tumor growth with Mus musculus [6] of 86%. This compound also registered a Mean tumor volume in the data set on Mus musculus [7] of 154.

Consider `COc1cccc2c1C(=O)c1c(O)c3c(c(O)c1C2=O)C[C@@](O)(C(=O)CNC(=O)OCc1ccccc1OC(=O)NCCOCCOCCO)C[C@@H]3OC1CC(N)C(O)C(C)O1` (stereo not given in full), for which the half-life in [8] was 3 h; in [9], above 48 h. Also, the values for the T/C in the data set with Mus musculus [3] and in the data set with Mus musculus [5] were 68.7% and 91.3%, respectively. For the same compound, the IC50 in the data set with P388 was found to be 35 nM.

Turning to `COc1cccc2c1C(=O)c1c(O)c3c(c(O)c1C2=O)C[C@@](O)(C(=O)CNC(=O)OCc1ccc(NC(=O)OCCOCCOCCO)cc1)C[C@@H]3OC1CC(N)C(O)C(C)O1` (stereo not given in full), the half-life in [8] is above 24 h; in data set [9], above 48 h. Also, the T/C with Mus musculus [2] is recorded as 41%; in the data set on Mus musculus [3], 129%; with Mus musculus [4], 21%; in the data set with Mus musculus [5] it was 75.3%. The same compound registered a concentration for half-maximal inhibition (IC50) with P388 of 415 nM. This compound also showed a Tumor growth with Mus musculus [6] of 400%. In the data set with Mus musculus [7], the Mean tumor volume was 272.

`COc1cccc2c1C(=O)c1c(O)c3c(c(O)c1C2=O)C[C@@](O)(C(=O)CNC(=O)OCc1ccccc1NC(=O)OCCOCCOCCO)C[C@@H]3OC1CC(N)C(O)C(C)O1` (stereo not given in full): the half-life in data set [8] was above 24 h; in data set [9], above 48 h. In addition, the T/C was 117% in the data set with Mus musculus [3] and 112.2% in the data set on Mus musculus [5]. This compound had an IC50 in the data set with P388 of 130 nM.

As for `COc1cccc2c1C(=O)c1c(O)c3c(c(O)c1C2=O)C[C@@](O)(C(=O)CNC(=O)OCc1ccc(OC(=O)CCOCCOCCO)cc1)C[C@@H]3OC1CC(N)C(O)C(C)O1` (stereo not given in full), the half-life in data set [8] is 0.4 h; in data set [9] it was above 24 h. This compound also had a half-inhibitory concentration (IC50) in the data set with P388 of 8 nM. The compound also returned a T/C in the data set on Mus musculus [5] of 92.8%.
